Data: ChEMBL document CHEMBL5724801, “EUbOPEN Chemogenomics Library - Multiplex” (2024)
“And” between values parts separate entries of the source, which are not always exact repeats. Equal entries are not always repeated.

Test system: HEK-293T
Assay: Multiplex assay against HEK293T
Format: toxicity, cell-based
Settings: human
In short: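 At seeding, live cells were stained with Hoechst33342, BioTracker Green Microtubule Cytoskeleton Dye, MitoTracker Red and Annexin V Alexa Fluor 680. After compound addition they were imaged on a CQ1 microscope at 37°C and 5% CO2, and CellPathfinder machine-learning gating sorted them into Hoechst high-intensity objects or normal cells, with normal cells further split into healthy, pyknosed or fragmented nuclei and pyknosed cells into mitotic or apoptotic. Tubulin, mitochondrial-mass and membrane-permeability phenotypes are given as per cents of cells with healthy nuclei.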

[1] = 12 h, 1 µM, compound concentration 1 uM
[2] = 12 h, 10 µM, compound concentration 10 uM
[3] = 24 h, 1 µM, compound concentration 1 uM
[4] = 24 h, 10 µM, compound concentration 10 uM
[5] = 48 h, 1 µM, compound concentration 1 uM
[6] = 48 h, 10 µM, compound concentration 10 uM

Structure (SMILES): CC(=O)NCCc1c(Cc2ccccc2)[nH]c2ccccc12 [LUZINDOLE]
- Population Apoptotic (%) [1]: 38% and 43%
- Population Fragmented Nuclei (%) [1]: 7% and 5%
- Population Healthy Nuclei (%) [1]: 79% and 80%
- Population Hoechst High Intensity Objects (%) [1]: 11% and 8%
- Population Membrane Permeable-Phenotype (%) [1]: 0%
- Population Mitochondria Different-Phenotype (%) [1]: 54% and 68%
- Population Mitotic Cells (%) [1]: 61% and 56%
- Population Normal (%) [1]: 88% and 91%
- Population Pyknosed Nuclei (%) [1]: 12% and 13%
- Population Tubulin-Different-Phenotype (%) [1]: 39% and 27%
- Total Cell Count [1]: 412 and 304
- Population Apoptotic (%) [2]: 37% and 53%
- Population Fragmented Nuclei (%) [2]: 8% and 5%
- Population Healthy Nuclei (%) [2]: 77% and 80%
- Population Hoechst High Intensity Objects (%) [2]: 10% and 9%
- Population Membrane Permeable-Phenotype (%) [2]: 0%
- Population Mitochondria Different-Phenotype (%) [2]: 61% and 72%
- Population Mitotic Cells (%) [2]: 62% and 46%
- Population Normal (%) [2]: 89% and 90%
- Population Pyknosed Nuclei (%) [2]: 14%
- Population Tubulin-Different-Phenotype (%) [2]: 45% and 35%
- Total Cell Count [2]: 379 and 315
- Population Apoptotic (%) [3]: 20% and 40%
- Population Fragmented Nuclei (%) [3]: 12% and 7%
- Population Healthy Nuclei (%) [3]: 75% and 82%
- Population Hoechst High Intensity Objects (%) [3]: 7% and 8%
- Population Membrane Permeable-Phenotype (%) [3]: 0%
- Population Mitochondria Different-Phenotype (%) [3]: 33% and 45%
- Population Mitotic Cells (%) [3]: 80% and 60%
- Population Normal (%) [3]: 92% and 91%
- Population Pyknosed Nuclei (%) [3]: 11% and 10%
- Population Tubulin-Different-Phenotype (%) [3]: 26% and 18%
- Total Cell Count [3]: 546 and 379
- Population Apoptotic (%) [4]: 40% and 28%
- Population Fragmented Nuclei (%) [4]: 9% and 11%
- Population Healthy Nuclei (%) [4]: 81% and 77%
- Population Hoechst High Intensity Objects (%) [4]: 10% and 11%
- Population Membrane Permeable-Phenotype (%) [4]: 1% and 0%
- Population Mitochondria Different-Phenotype (%) [4]: 40% and 58%
- Population Mitotic Cells (%) [4]: 60% and 71%
- Population Normal (%) [4]: 89% and 88%
- Population Pyknosed Nuclei (%) [4]: 8% and 11%
- Population Tubulin-Different-Phenotype (%) [4]: 32% and 24%
- Total Cell Count [4]: 502 and 388
- Population Apoptotic (%) [5]: 24% and 46%
- Population Fragmented Nuclei (%) [5]: 16% and 12%
- Population Healthy Nuclei (%) [5]: 78% and 82%
- Population Hoechst High Intensity Objects (%) [5]: 3% and 6%
- Population Membrane Permeable-Phenotype (%) [5]: 1% and 0%
- Population Mitochondria Different-Phenotype (%) [5]: 16% and 23%
- Population Mitotic Cells (%) [5]: 75% and 53%
- Population Normal (%) [5]: 96% and 93%
- Population Pyknosed Nuclei (%) [5]: 5%
- Population Tubulin-Different-Phenotype (%) [5]: 12% and 13%
- Total Cell Count [5]: 965 and 522
- Population Apoptotic (%) [6]: 27% and 36%
- Population Fragmented Nuclei (%) [6]: 13% and 11%
- Population Healthy Nuclei (%) [6]: 79% and 82%
- Population Hoechst High Intensity Objects (%) [6]: 9% and 6%
- Population Membrane Permeable-Phenotype (%) [6]: 0%
- Population Mitochondria Different-Phenotype (%) [6]: 27% and 32%
- Population Mitotic Cells (%) [6]: 72% and 63%
- Population Normal (%) [6]: 90% and 93%
- Population Pyknosed Nuclei (%) [6]: 7% and 5%
- Population Tubulin-Different-Phenotype (%) [6]: 17% and 19%
- Total Cell Count [6]: 742 and 573

Structure (SMILES): N[C@@]1(C(=O)O)CO[C@H]2[C@H](C(=O)O)[C@H]21 [LY-379268]
- Population Apoptotic (%) [1]: 40% and 42%
- Population Fragmented Nuclei (%) [1]: 6%
- Population Healthy Nuclei (%) [1]: 81% and 80%
- Population Hoechst High Intensity Objects (%) [1]: 5% and 10%
- Population Membrane Permeable-Phenotype (%) [1]: 0% and 1%
- Population Mitochondria Different-Phenotype (%) [1]: 38% and 57%
- Population Mitotic Cells (%) [1]: 60% and 57%
- Population Normal (%) [1]: 94% and 89%
- Population Pyknosed Nuclei (%) [1]: 12%
- Population Tubulin-Different-Phenotype (%) [1]: 26% and 18%
- Total Cell Count [1]: 396 and 411
- Population Apoptotic (%) [2]: 27% and 52%
- Population Fragmented Nuclei (%) [2]: 10% and 8%
- Population Healthy Nuclei (%) [2]: 78% and 79%
- Population Hoechst High Intensity Objects (%) [2]: 8% and 7%
- Population Membrane Permeable-Phenotype (%) [2]: 0%
- Population Mitochondria Different-Phenotype (%) [2]: 33% and 51%
- Population Mitotic Cells (%) [2]: 72% and 47%
- Population Normal (%) [2]: 91% and 92%
- Population Pyknosed Nuclei (%) [2]: 10% and 12%
- Population Tubulin-Different-Phenotype (%) [2]: 31% and 18%
- Total Cell Count [2]: 437 and 380
- Population Apoptotic (%) [3]: 30% and 29%
- Population Fragmented Nuclei (%) [3]: 8% and 7%
- Population Healthy Nuclei (%) [3]: 79% and 83%
- Population Hoechst High Intensity Objects (%) [3]: 2% and 7%
- Population Membrane Permeable-Phenotype (%) [3]: 0%
- Population Mitochondria Different-Phenotype (%) [3]: 21% and 31%
- Population Mitotic Cells (%) [3]: 70%
- Population Normal (%) [3]: 97% and 92%
- Population Pyknosed Nuclei (%) [3]: 11% and 9%
- Population Tubulin-Different-Phenotype (%) [3]: 20% and 13%
- Total Cell Count [3]: 517 and 481
- Population Apoptotic (%) [4]: 36% and 43%
- Population Fragmented Nuclei (%) [4]: 10% and 8%
- Population Healthy Nuclei (%) [4]: 79% and 82%
- Population Hoechst High Intensity Objects (%) [4]: 6% and 8%
- Population Membrane Permeable-Phenotype (%) [4]: 0%
- Population Mitochondria Different-Phenotype (%) [4]: 24% and 39%
- Population Mitotic Cells (%) [4]: 63% and 56%
- Population Normal (%) [4]: 93% and 91%
- Population Pyknosed Nuclei (%) [4]: 9%
- Population Tubulin-Different-Phenotype (%) [4]: 15%
- Total Cell Count [4]: 551 and 470
- Population Apoptotic (%) [5]: 26% and 33%
- Population Fragmented Nuclei (%) [5]: 13% and 10%
- Population Healthy Nuclei (%) [5]: 79% and 81%
- Population Hoechst High Intensity Objects (%) [5]: 3% and 7%
- Population Membrane Permeable-Phenotype (%) [5]: 1% and 0%
- Population Mitochondria Different-Phenotype (%) [5]: 15% and 22%
- Population Mitotic Cells (%) [5]: 73% and 66%
- Population Normal (%) [5]: 97% and 92%
- Population Pyknosed Nuclei (%) [5]: 6% and 7%
- Population Tubulin-Different-Phenotype (%) [5]: 9% and 14%
- Total Cell Count [5]: 866 and 611
- Population Apoptotic (%) [6]: 24% and 25%
- Population Fragmented Nuclei (%) [6]: 16% and 11%
- Population Healthy Nuclei (%) [6]: 75% and 80%
- Population Hoechst High Intensity Objects (%) [6]: 4%
- Population Membrane Permeable-Phenotype (%) [6]: 1% and 0%
- Population Mitochondria Different-Phenotype (%) [6]: 18% and 19%
- Population Mitotic Cells (%) [6]: 75%
- Population Normal (%) [6]: 95%
- Population Pyknosed Nuclei (%) [6]: 7%
- Population Tubulin-Different-Phenotype (%) [6]: 10% and 9%
- Total Cell Count [6]: 781 and 689
